In test [1] the target is Poly [ADP-ribose] polymerase 1 (Homo sapiens) (UniProt P09874). The experiment in a line: Inhibition of human full-length PARP1 expressed in bacterial expression system assessed as reduction in enzyme mediated autoPARylation at 100 uM using NAD+ as substrate preincubated for 30 mins followed by substrate addition and measured after 2 hrs by immunoblot analysis. Particulars: time 2.5 hrs. In outline:
(§1)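 Full-length human PARP1 or PARP2, expressed recombinantly in and purified from bacteria, auto-PARylated without or with 100 μM compound. Read-out was immunoblot with an anti-PAR antibody. Loading control was anti-His₆ for PARP1 and anti-PARP2 antibody for PARP2. Signal was quantified by densitometry normalized to the loading control, with significance testing.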
Background: A western blot detects proteins with antibodies after separation by electrophoresis.

The target in test [2] is T1, Poly [ADP-ribose] polymerase 2 (Homo sapiens, UniProt Q9UGN5). As to the kind of experiment: Inhibition of human full-length PARP2 expressed in bacterial expression system assessed as reduction in enzyme mediated autoPARylation at 100 uM using NAD+ as substrate preincubated for 30 mins followed by substrate addition and measured after 2 hrs by immunoblot analysis. Particulars: time 2.5 hrs. In outline:
as §1

Test [3] relates to HAP1. As to the kind of experiment: Inhibition of PARP in human HAP1 PARP1-KO cell lysates assessed as reduction in protein ADP-ribosylation at 100 uM using NAD+ as substrate measured after 2 hrs by immunoblot analysis. The format is subcellular. In outline:
(§2)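 HAP1 or HAP1/PARP1-KO cell lysates were ADP-ribosylated without or with 100 μM compound. Protein ADP-ribosylation was detected by immunoblot with the AF1521 macrodomain pan-ADPr binding reagent, with anti-GAPDH as loading control. Densitometric signal was normalized to loading control and tested for significance.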

Test [4] addresses T2, Poly [ADP-ribose] polymerase tankyrase-1 (Homo sapiens) (UniProt O95271).
T2 sequence (whole entry): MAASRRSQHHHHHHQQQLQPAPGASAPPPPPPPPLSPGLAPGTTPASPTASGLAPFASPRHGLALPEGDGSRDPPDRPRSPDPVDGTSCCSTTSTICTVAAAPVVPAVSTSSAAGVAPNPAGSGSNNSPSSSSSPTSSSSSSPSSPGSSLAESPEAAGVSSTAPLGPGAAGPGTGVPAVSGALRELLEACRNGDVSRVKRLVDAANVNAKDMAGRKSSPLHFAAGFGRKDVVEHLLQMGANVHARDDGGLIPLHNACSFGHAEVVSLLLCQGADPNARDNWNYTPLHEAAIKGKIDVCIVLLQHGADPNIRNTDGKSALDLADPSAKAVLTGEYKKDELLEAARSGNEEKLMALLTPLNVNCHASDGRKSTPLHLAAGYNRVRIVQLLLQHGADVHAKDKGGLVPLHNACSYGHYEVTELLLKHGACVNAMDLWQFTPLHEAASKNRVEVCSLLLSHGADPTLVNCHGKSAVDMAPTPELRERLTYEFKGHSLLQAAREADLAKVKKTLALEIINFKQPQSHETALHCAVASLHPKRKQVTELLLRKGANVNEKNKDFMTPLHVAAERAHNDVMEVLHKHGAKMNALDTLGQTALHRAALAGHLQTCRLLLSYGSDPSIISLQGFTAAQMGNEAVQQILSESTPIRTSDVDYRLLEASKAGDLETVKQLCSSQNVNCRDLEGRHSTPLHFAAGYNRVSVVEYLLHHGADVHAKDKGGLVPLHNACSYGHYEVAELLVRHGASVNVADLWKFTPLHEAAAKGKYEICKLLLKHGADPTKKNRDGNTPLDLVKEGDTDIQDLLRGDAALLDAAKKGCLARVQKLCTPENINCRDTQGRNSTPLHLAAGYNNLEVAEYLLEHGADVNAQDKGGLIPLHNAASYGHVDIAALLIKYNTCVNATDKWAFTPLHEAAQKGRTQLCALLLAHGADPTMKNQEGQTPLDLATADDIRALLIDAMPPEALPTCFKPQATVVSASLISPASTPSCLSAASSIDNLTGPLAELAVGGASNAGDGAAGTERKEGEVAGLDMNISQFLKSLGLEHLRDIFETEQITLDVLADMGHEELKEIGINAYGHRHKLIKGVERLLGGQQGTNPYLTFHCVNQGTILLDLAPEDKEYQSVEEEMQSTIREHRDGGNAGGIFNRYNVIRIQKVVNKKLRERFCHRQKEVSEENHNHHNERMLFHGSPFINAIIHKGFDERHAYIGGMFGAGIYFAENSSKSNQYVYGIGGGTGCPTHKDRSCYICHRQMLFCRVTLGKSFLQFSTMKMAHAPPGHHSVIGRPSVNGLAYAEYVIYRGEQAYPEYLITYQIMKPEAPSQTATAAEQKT
The experiment in a line: Inhibition of human PARP5a catalytic domain expressed in bacterial expression system assessed as reduction in enzyme mediated autoPARylation at 100 uM using NAD+ as substrate measured after 2 hrs by immunoblot analysis. In outline:
(§3)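 Catalytic domains of human PARP5a (PARylation) and PARP10 (MARylation), bacterially expressed and purified, were auto-ADP-ribosylated with NAD⁺ without or with 100 μM compound. Detection was by immunoblot using the AF1521 macrodomain pan-ADPr binding reagent, with anti-His₆ loading control. Densitometry was normalized to the loading control.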

For test [5], the target named is T1, Poly [ADP-ribose] polymerase 2. The experiment in a line: Inhibition of human full-length PARP2 expressed in bacterial expression system assessed as reduction in enzyme mediated autoPARylation using NAD+ as substrate preincubated for 30 mins followed by substrate addition and measured after 2 hrs by immunoblot analysis.
The subject of test [6] is HAP1. The experiment in a line: Inhibition of PARP in human HAP1 cell lysates assessed as reduction in protein ADP-ribosylation at 100 uM using NAD+ as substrate measured after 2 hrs by immunoblot analysis. The test is classed as subcellular. Summed up:
as §2

Test [7] addresses T3, Protein mono-ADP-ribosyltransferase PARP10 (Homo sapiens) (UniProt Q53GL7).
T3 sequence (whole entry): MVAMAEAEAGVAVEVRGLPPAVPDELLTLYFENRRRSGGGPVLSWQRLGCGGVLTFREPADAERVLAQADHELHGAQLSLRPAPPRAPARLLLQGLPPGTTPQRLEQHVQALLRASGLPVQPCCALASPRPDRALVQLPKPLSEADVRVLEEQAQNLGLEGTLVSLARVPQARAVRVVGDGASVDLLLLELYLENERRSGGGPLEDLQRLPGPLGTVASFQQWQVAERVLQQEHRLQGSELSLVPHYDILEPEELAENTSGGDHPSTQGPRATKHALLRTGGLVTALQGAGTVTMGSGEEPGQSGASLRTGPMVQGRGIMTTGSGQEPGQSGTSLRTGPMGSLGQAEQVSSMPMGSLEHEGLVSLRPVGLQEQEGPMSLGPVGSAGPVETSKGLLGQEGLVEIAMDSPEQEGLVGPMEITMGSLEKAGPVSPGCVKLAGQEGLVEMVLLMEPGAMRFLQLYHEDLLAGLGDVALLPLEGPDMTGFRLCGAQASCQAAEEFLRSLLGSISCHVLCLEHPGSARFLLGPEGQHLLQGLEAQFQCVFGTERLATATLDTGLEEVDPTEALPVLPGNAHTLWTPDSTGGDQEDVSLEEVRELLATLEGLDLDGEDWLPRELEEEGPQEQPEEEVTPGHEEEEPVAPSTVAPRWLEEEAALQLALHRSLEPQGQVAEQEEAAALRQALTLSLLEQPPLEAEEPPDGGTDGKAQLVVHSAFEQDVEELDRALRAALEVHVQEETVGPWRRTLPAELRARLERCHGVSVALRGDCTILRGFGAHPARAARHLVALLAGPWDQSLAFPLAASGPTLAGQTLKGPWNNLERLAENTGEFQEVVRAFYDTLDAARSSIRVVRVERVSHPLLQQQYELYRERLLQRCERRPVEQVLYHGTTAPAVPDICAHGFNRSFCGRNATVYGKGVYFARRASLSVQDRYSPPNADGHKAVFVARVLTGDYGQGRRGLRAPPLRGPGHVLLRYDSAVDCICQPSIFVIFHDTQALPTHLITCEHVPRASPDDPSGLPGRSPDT
The experiment in a line: Inhibition of human PARP10 catalytic domain expressed in bacterial expression system assessed as reduction in enzyme mediated autoPARylation at 100 uM using NAD+ as substrate measured after 2 hrs by immunoblot analysis. Summed up: as §3

For test [8], the target named is T4, Protein mono-ADP-ribosyltransferase PARP10 (Homo sapiens, UniProt Q53GL7).
T4 sequence (Q53GL7 whole entry): T3 sequence (whole entry)
As to the kind of experiment: Inhibition of human PARP10 catalytic domain expressed in bacterial expression system assessed as reduction in enzyme mediated autoPARylation using NAD+ as substrate measured after 2 hrs by immunoblot analysis.

In ChEMBL document CHEMBL6127150, “Discovery of PARP1-Sparing Inhibitors for Protein ADP-Ribosylation” (ACS Med Chem Lett, 2024) one finds inhibition and IC50 data, which are given here for 10 compounds.

Calls of active or inactive are those of the source. The calls are words filed in the database; no cut-off is given here.

T1 sequence (Q9UGN5 whole entry): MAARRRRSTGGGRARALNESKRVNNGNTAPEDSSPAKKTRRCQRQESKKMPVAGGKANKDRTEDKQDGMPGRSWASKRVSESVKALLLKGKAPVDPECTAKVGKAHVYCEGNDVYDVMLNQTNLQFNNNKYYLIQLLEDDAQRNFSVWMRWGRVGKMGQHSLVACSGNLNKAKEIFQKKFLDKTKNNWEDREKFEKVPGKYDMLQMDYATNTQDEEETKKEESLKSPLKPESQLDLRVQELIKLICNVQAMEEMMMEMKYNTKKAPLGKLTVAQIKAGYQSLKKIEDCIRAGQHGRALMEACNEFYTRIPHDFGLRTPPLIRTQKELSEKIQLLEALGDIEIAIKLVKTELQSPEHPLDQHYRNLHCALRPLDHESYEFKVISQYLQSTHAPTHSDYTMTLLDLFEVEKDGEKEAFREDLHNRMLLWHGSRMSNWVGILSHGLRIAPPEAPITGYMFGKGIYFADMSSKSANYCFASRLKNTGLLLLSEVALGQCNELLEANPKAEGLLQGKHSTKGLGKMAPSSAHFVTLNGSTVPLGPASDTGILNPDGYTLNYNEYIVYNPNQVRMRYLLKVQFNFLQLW
Poly [ADP-ribose] polymerase 1 (Homo sapiens), sequence (P09874 whole entry): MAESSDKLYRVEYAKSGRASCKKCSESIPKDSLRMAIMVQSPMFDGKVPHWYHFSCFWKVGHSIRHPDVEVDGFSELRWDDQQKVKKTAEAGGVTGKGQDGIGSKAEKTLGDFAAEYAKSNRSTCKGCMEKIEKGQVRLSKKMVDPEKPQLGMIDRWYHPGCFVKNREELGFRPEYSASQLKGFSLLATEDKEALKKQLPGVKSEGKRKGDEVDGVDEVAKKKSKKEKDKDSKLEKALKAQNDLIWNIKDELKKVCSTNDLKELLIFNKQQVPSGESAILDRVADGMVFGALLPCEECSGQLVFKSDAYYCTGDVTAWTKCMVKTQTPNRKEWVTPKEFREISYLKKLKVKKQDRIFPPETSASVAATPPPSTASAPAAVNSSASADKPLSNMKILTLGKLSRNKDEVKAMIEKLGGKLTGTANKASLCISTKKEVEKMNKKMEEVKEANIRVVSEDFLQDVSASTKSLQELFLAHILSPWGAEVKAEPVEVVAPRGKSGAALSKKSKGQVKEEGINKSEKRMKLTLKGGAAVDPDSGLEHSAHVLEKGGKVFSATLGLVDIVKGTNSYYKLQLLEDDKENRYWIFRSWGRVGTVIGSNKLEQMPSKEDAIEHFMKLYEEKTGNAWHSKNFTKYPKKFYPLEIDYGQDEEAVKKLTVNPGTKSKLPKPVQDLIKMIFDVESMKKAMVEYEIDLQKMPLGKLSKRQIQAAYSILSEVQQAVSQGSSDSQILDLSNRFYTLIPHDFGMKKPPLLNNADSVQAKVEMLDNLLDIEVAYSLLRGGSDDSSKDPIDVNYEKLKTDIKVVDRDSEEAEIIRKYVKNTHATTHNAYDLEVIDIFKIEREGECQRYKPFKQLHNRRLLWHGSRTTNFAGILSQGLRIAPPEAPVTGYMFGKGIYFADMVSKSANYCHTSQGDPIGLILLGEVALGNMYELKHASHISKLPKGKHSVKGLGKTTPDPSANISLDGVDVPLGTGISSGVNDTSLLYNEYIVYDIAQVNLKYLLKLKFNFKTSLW

Take `CC(=O)c1cccc(C(=O)Nc2ccccc2C(N)=O)c1`: the inhibition result in test [1] was “inactive”.

By IC50 is commonly meant the concentration needed to halve the response being measured. For the compound `CC(=O)c1cccc(COc2ccccc2C(N)=O)c1`, the inhibition entry in test [1] is “inactive”. The inhibition result in test [2], in test [3], in test [4], in test [6] and in test [7] was “Active” throughout. Besides, the IC50 was 102 µM in test [5] and 15.3 µM in test [8].

Consider `CC(=O)c1cccc([C@@H](C)Oc2ccccc2C(N)=O)c1`, for which, in test [2], the inhibition result is “Active”.

Regarding `O=C(c1cc(Cc2n[nH]c(=O)c3ccccc23)ccc1F)N1CCN(C(=O)C2CC2)CC1`, the inhibition entry in test [3] and in test [6] was “Active” throughout.

For the compound `CC(=O)c1cccc(CNc2ccccc2C(N)=O)c1`, the inhibition result in test [1] was “inactive”.

Turning to `CC(=O)c1cc(COc2ccccc2C(N)=O)ccc1F`, the inhibition entry in test [1] is “inactive”. Further, the inhibition result in test [2], in test [3], in test [4], in test [6] and in test [7] was “Active” each time. Further, the IC50 in test [5] is 50.1 µM; in test [8], 39.4 µM.

For `CC(=O)c1cccc(CCOc2ccccc2C(N)=O)c1`, the inhibition result in test [1] is “inactive”. In addition, the inhibition result in test [2], in test [3], in test [4], in test [6] and in test [7] was “Active” in each case. Further, the IC50 is 59.7 µM in test [5] and 48.3 µM in test [8].

Regarding `CC(=O)c1cccc(CCOc2ccc(F)cc2C(N)=O)c1`, the inhibition result in test [1] was “inactive”. Further, the inhibition result in test [2], in test [3], in test [4], in test [6] and in test [7] was “Active” throughout. Moreover, the IC50 in test [5] was determined as 51.5 µM; in test [8], 36.9 µM.

Take `CC(=O)c1cccc(CCCOc2ccccc2C(N)=O)c1`: the inhibition result in test [2] was “Active”.

Take `CC(=O)c1cccc([C@H](C)Oc2ccccc2C(N)=O)c1`: the inhibition result in test [2] is “Active”.
